Values joined by “and” are separate entries in the source; they are usually repeats but may differ in a detail not shown here. Identical values can stand only once. “Also recorded” adds a separate entry of the source. Counter-ions that a name gives are not always drawn. Marks after values point to notes of the source that are not given here.
What was measured:
[1] = tested on: Intracellular amastigotes of L. (V.) braziliensis; experiment: Intracellular amastigote inhibition in transformed THP-1 cells; assay type: cell-based, Leishmania (Viannia) braziliensis
How it was run: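 PMA-differentiated (72 h) THP-1 cells infected with latent-phase L. (V.) braziliensis MHOM/BR/75/M2903 promastigotes, 8 × 10^5 cells/mL. Exposed 24 h to NE serial dilutions (1:2–1:1,000), vehicle, ClAlPc (0.04–20 µM) or PM (244.0–121,827.0 µM) solutions. Then 400–700 nm light, 32°C, 32 min, 5 J/cm2, or kept non-irradiated, followed by 24 h dark. Giemsa counts of infected/uninfected cells give % inhibition versus untreated controls. PI = % inhibition at 0 J/cm2 / % at 5 J/cm2.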

cutaneous leishmaniasis = settings: different CL topical formulations alone or combined; cited from earlier work
[2] = tested on: Promastigotes of L. (V.) braziliensis (MHOM/BR/75/M2903); experiment: Promastigote inhibition; assay type: cell-based, Leishmania (Viannia) braziliensis
THP-1 cell = THP-1 cell toxicity; assay type: cell-based, Human
How it was run: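 Non-infected THP-1 cells were PMA-transformed (72 h) and seeded at 8 × 10^5 cells/mL. Treated 24 h with NE serial dilutions (1:2–1:1,000), vehicle, or ClAlPc/PM solutions. Irradiated at 37°C with 400–700 nm light, 32 min, 5 J/cm2, or left non-irradiated, then incubated 24 h in the dark. Viability read by MTT; % toxicity calculated relative to untreated controls.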

[3] = assay type: in vivo, BALB/c mice; settings: range over organs after topical NE treatment; listed as PM
How it was run: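 Healthy female BALB/c mice, 7–9 weeks (N = 3/group), received 50 μL NE topically at the tail base every three days for 15 days. ClAlPc groups were irradiated (672 ± 40 nm, 7 min, 20 J/cm2) 30 min post-application. Six days after treatment, liver, spleen, kidney and treated skin (20–25 mg) were macerated, sonicated and centrifuged 10 min at 10,000 rpm. Supernatants were taken up in Trizma buffer pH 7.8, and PM was measured by C18 HPLC after 1-fluoro-2,4-dinitrobenzene derivatization.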

[4] = Ex vivo skin permeation and retention test; assay type: in vitro ADME, mice
[5] = dilution 100 (0.4 µM ClAlPc), PDT + (5 J/cm^2)
[6] = dilution 1,000, PDT + (5 J/cm^2)

Compound | % of inhibition (mean ± SD), Intracellular amastigotes ([1]; dilution 50, PDT + (5 J/cm^2)) [%] | % of inhibition (mean ± SD), Intracellular amastigotes ([1]; dilution 50, PDT −) [%] | % of inhibition (mean ± SD), Intracellular amastigotes [1, 5] [%] | % of inhibition (mean ± SD), Intracellular amastigotes ([1]; dilution 100, PDT −) [%] | % of inhibition (mean ± SD), Intracellular amastigotes ([1]; dilution 300, PDT + (5 J/cm^2)) | % of inhibition (mean ± SD), Intracellular amastigotes ([1]; dilution 300, PDT −) [%] | % of inhibition (mean ± SD), Intracellular amastigotes ([1]; dilution 500, PDT + (5 J/cm^2)) | % of inhibition (mean ± SD), Intracellular amastigotes ([1]; dilution 500, PDT −) [%] | % of inhibition (mean ± SD), Promastigotes ([2]; dilution 2, PDT + (5 J/cm^2)) [%] | % of inhibition (mean ± SD), Promastigotes ([2]; dilution 2, PDT −) [%] | % of inhibition (mean ± SD), Promastigotes ([2]; dilution 10, PDT + (5 J/cm^2)) [%] | % of inhibition (mean ± SD), Promastigotes ([2]; dilution 10, PDT −) [%] | % of inhibition (mean ± SD), Promastigotes ([2]; dilution 100, PDT −) [%] | % of inhibition (mean ± SD), Promastigotes [2, 6] [%] | % of inhibition (mean ± SD), Promastigotes ([2]; dilution 1,000, PDT −) [%] | % of inhibition (mean ± SD), THP-1 cell (THP-1 cell; dilution 2, PDT + (5 J/cm^2)) [%] | % of inhibition (mean ± SD), THP-1 cell (THP-1 cell; dilution 2, PDT −) [%] | % of inhibition (mean ± SD), THP-1 cell (THP-1 cell; dilution 10, PDT + (5 J/cm^2)) [%] | % of inhibition (mean ± SD), THP-1 cell (THP-1 cell; dilution 10, PDT −) [%] | % of inhibition (mean ± SD), THP-1 cell (THP-1 cell; dilution 100, PDT + (5 J/cm^2)) [%] | further results
NC[C@@H]1O[C@H](O[C@H]2[C@@H](O)[C@H](O[C@@H]3[C@@H](O)[C@H](N)C[C@H](N)[C@H]3O[C@H]3O[C@H](CO)[C@@H](O)[C@H](O)[C@H]3N)O[C@@H]2CO)[C@H](N)[C@@H](O)[C@@H]1O [PM (s), paromomycin sulfate] | 54.1 ± 2.6 | 60.6 ± 2.4 | 46.6 ± 2.8 | 48.5 ± 5.8 | 30.3 ± 2.8% | 27.3 ± 8.1 | 0% | 2.3 ± 1.1 | 78.7 ± 5.9 | 78.5 ± 3.3 | 98.5 ± 1.4 | 98.4 ± 1.6 | 99.9 ± 0.0 | 100 | 100 | 78.7 ± 5.3 | 79.2 ± 3.0 | 34.3 ± 5.2 | 33.1 ± 3.5 | 18.6 ± 5.1 | Healing rates (clinical efficacy) (cutaneous leishmaniasis): 53.3 to 90.0%; % of inhibition (mean ± SD), Promastigotes [2, 5]: 99.9 ± 0.0%; % of inhibition (mean ± SD), THP-1 cell (THP-1 cell; dilution 100, PDT −): 17.9 ± 8.0^a %; % of inhibition (mean ± SD), THP-1 cell (THP-1 cell; [6]): 0.7 ± 1.0%; % of inhibition (mean ± SD), THP-1 cell (THP-1 cell; dilution 1,000, PDT −): 0.3 ± 0.6%; Concentrations of PM detected in organs [3]: 27.3 - 292.5 μM/25 mg and 27.26 - 292.49 μM/25 mg
chloroaluminium phthalocyanine [ClAlPc (s)] | 93.4 ± 2.8 | 2.8 ± 0.3 | 65.8 ± 4.7 | 0.5 ± 0.8 | 21.8 ± 7.0^a % | 0.4 ± 0.0 | 6.9 ± 2.1^a % | 0 | 100 | 0.3 ± 0.7 | 100 | 1.0 ± 1.0 | 0 | 0 | 0 | 97.8 ± 0.6 | 4.5 ± 1.7 | 97.6 ± 0.5 | 0 | 49.1 ± 4.8 | % of inhibition (mean ± SD), THP-1 cell (THP-1 cell; dilution 100, PDT −): 0%; % of inhibition (mean ± SD), THP-1 cell (THP-1 cell; [6]): 13.8 ± 4.1%; % of inhibition (mean ± SD), THP-1 cell (THP-1 cell; dilution 1,000, PDT −): 0%; ClAlPc retained in the epidermis/dermis ([4]; after 24 h): 26.27 μM/cm^2; ClAlPc retained by the stratum corneum ([4]; after 24 h, tape stripping): 143.97 μM/cm^2; ClAlPc skin permeation (receptor compartment) ([4]; any time point up to 24 h): No skin ClAlPc permeation was observed; also recorded: did not permeate through the skin
